Measurements as given in ChEMBL document CHEMBL1156597, “Structure-activity relationship of kahalalide F synthetic analogues” (J Med Chem, 2008).

Assays:
K562 = test: Cytotoxicity against human K562 cells after 48 hrs by SRB assay; assay type: functional; details: K562, 48 h; for CC50: read-out: LC50 (the source's name)
In short: (§1)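 Cells grown in RPMI 1640 with 10% FBS and penicillin/streptomycin at 37 °C and 5% CO₂, trypsinized, then seeded at 5 × 10³/well. After 18 h drug-free attachment, samples in DMSO/EtOH/PBS (0.5:0.5:99) were added for 48 h continuous exposure. Cells were fixed with cold TCA (1 h, 4 °C) and stained with SRB (10 min). Tris-solubilized stain read at 490 nm. Triplicate wells, mean ± SD; GI₅₀ derived.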

LoVo [1] = test: Cytotoxicity against human LoVo cells after 48 hrs by SRB assay; assay type: functional; details: for CC50: read-out: LC50 (the source's name)
[2] = Cytotoxicity against human HeLa-APL cells after 48 hrs by SRB assay; assay type: functional; in short: as §1
DU-145 = test: Cytotoxicity against human DU145 cells after 48 hrs by SRB assay; assay type: functional, cell-based; details: Homo sapiens, DU-145, 48 h; for CC50: read-out: LC50 (the source's name); in short: as §1
HT-29 = test: Cytotoxicity against human HT29 cells after 48 hrs by SRB assay; assay type: functional, cell-based; details: Homo sapiens, HT-29, 48 h; for CC50: read-out: LC50 (the source's name); in short: as §1
HeLa = test: Cytotoxicity against human HeLa cells after 48 hrs by SRB assay; assay type: functional; details: for CC50: read-out: LC50 (the source's name); in short: as §1
PANC-1 = test: Cytotoxicity against human PANC1 cells after 48 hrs by SRB assay; assay type: functional; details: PANC-1, 48 h; for CC50: read-out: LC50 (the source's name); in short: as §1
A549 = test: Cytotoxicity against human A549 cells after 48 hrs by SRB assay; assay type: functional, cell-based; details: Homo sapiens, A549, 48 h; in short: as §1
LNCaP = test: Cytotoxicity against human LNcaP cells after 48 hrs by SRB assay; assay type: functional; details: for CC50: read-out: LC50 (the source's name); in short: as §1
SK-MEL-28 = test: Cytotoxicity against human SK-MEL-28 cells after 48 hrs by SRB assay; assay type: functional, cell-based; details: Homo sapiens, SK-MEL-28, 48 h; for CC50: read-out: LC50 (the source's name); in short: as §1
[3] = Cytotoxicity against human IGROV-ET cells after 48 hrs by SRB assay; assay type: functional; details: for CC50: read-out: LC50 (the source's name); in short: as §1
[4] = Cytotoxicity against human IGROV cells after 48 hrs by SRB assay; assay type: functional; details: for CC50: read-out: LC50 (the source's name); in short: as §1
SK-BR-3 = test: Cytotoxicity against human SKBR3 cells after 48 hrs by SRB assay; assay type: functional; details: SK-BR-3, 48 h; for GI50: read-out: GI50; for CC50: read-out: LC50 (the source's name); in short: as §1
LoVo [5] = test: Cytotoxicity against human doxorubicin resistant LoVo cells after 48 hrs by SRB assay; assay type: functional; details: for CC50: read-out: LC50 (the source's name); in short: as §1

Row | SMILES | CC50 (K562) [nM] | GI50 (LoVo [1]) [nM] | TGI (LoVo [1]) [nM] | CC50 (LoVo [1]) [nM] | GI50 [2] [nM] | LC50 (concentration giving 50% net cell kill) [2] [nM] | GI50 (DU-145; read-out: GI50) [nM] | CC50 (DU-145) [nM] | CC50 (HT-29) [nM] | CC50 (HeLa) [nM] | CC50 (PANC-1) [nM] | LC50 (A549) [nM] | GI50 (LNCaP) [nM] | TGI (LNCaP) [nM] | CC50 (LNCaP) [nM] | GI50 (SK-MEL-28; read-out: GI50) [nM] | CC50 (SK-MEL-28) [nM] | GI50 ([3]; read-out: GI50) [nM] | CC50 [3] [nM] | CC50 [4] [nM] | further results
1 | C/C=C1\NC(=O)[C@H](Cc2ccccc2)NC(=O)[C@@H](C(C)C)NC(=O)[C@@H]([C@H](C)CC)NC(=O)[C@H](NC(=O)[C@H](NC(=O)[C@H](CCCN)NC(=O)[C@H]2CCCN2C(=O)[C@H](NC(=O)[C@H](CC(C)C)NC(=O)[C@@H](NC(=O)[C@H](NC(=O)CCCC(C)C)C(C)C)[C@@H](C)O)C(C)C)[C@H](C)CC)[C@H](C)OC(=O)[C@H](C(C)C)NC1=O | 2300 | 312 | 324 | 337 | 939 | 807 | 941 | 863 | 479 | 765 | 2510 | 1110 | 1030 | 1120 | 1230 | 964 | 8750 | 350 | 383 | 375 | GI50 (K562): 2100 nM; TGI (K562): 2210 nM; TGI [2]: 871 nM; GI50 (DU-145): 903 nM; GI50 (HT-29): 612 nM; TGI (HT-29): 679 nM; GI50 (HeLa): 1020 nM; TGI (HeLa): 887 nM; GI50 (PANC-1): 3290 nM; TGI (PANC-1): 4870 nM; TGI (A549): 1190 nM; GI50 (A549; read-out: GI50): 1280 nM; TGI (SK-MEL-28): 9120 nM; TGI [3]: 380 nM; TGI [4]: 4020 nM; GI50 ([4]; read-out: GI50): 464 nM; TGI (SK-BR-3): 482 nM; GI50 (SK-BR-3): 445 nM; CC50 (SK-BR-3): 689 nM
2 | C/C=C1\NC(=O)[C@H](Cc2ccccc2)NC(=O)[C@@H](C(C)C)NC(=O)[C@@H]([C@H](C)CC)NC(=O)[C@H](NC(=O)[C@H](NC(=O)[C@H](CCCN)NC(=O)[C@H]2CCCN2C(=O)[C@H](NC(=O)[C@@H](NC(=O)[C@@H](NC(=O)[C@H](NC(=O)c2ccc(C(F)(F)F)cc2)C(C)C)[C@@H](C)O)C(C)C)C(C)C)[C@H](C)CC)[C@H](C)OC(=O)[C@H](C(C)C)NC1=O | 2340 | 253 | 268 | 286 | 519 | 717 | 310 | 800 | 76.5 | 601 | 2430 | 473 | 341 | 621 | 799 | 839 | 809 | 140 | 294 | 321 | TGI [2]: 665 nM; GI50 (DU-145): 685 nM; GI50 (HeLa): 348 nM; TGI (HeLa): 526 nM; GI50 (PANC-1): 1840 nM; TGI (PANC-1): 2260 nM; GI50 (A549): 254 nM; GI50 (A549; read-out: GI50): 202 nM; GI50 (SK-MEL-28): 823 nM; GI50 [3]: 223 nM; GI50 [4]: 236 nM; GI50 ([4]; read-out: GI50): 247 nM; TGI (SK-BR-3): 289 nM; GI50 (SK-BR-3): 303 nM; CC50 (SK-BR-3): 223 nM
3 | C/C=C1\NC(=O)[C@H](Cc2ccccc2)NC(=O)[C@@H](C(C)C)NC(=O)[C@@H]([C@H](C)CC)NC(=O)[C@H](NC(=O)[C@H](NC(=O)[C@H](CCCN)NC(=O)[C@H]2CCCN2C(=O)[C@H](NC(=O)[C@H](CCC(N)=O)NC(=O)[C@@H](NC(=O)[C@H](NC(=O)CCCC(C)C)C(C)C)[C@@H](C)O)C(C)C)[C@H](C)CC)[C@H](C)OC(=O)[C@H](C(C)C)NC1=O | 2390 | – | – | 4690 | – | 1300 | – | 1620 | 869 | 1020 | 2480 | 1870 | 3120 | 3170 | 1510 | – | 1410 | – | 689 | 619 | CC50 (SK-BR-3): 2720 nM
4 | C/C=C1\NC(=O)[C@H](Cc2ccccc2)NC(=O)[C@@H](C(C)C)NC(=O)[C@@H]([C@H](C)CC)NC(=O)[C@H](NC(=O)[C@H](NC(=O)[C@H](CCCN)NC(=O)[C@H]2CCCN2C(=O)[C@H](NC(=O)[C@@H](NC(=O)[C@@H](NC(=O)[C@@H](CC(C)C)NC(=O)CCCC(C)C)[C@@H](C)O)C(C)C)C(C)C)[C@H](C)CC)[C@H](C)OC(=O)[C@H](C(C)C)NC1=O | 2180 | 608 | 842 | 856 | 1000 | 948 | 1340 | 889 | 509 | 955 | 2790 | 1080 | 1790 | 2550 | 1130 | 1090 | 1060 | 1310 | 365 | 5640 | GI50 (K562): 2720 nM; TGI (K562): 2430 nM; TGI [2]: 1460 nM; TGI (DU-145): 1070 nM; GI50 (HT-29): 661 nM; TGI (HT-29): 728 nM; GI50 (PANC-1): 2910 nM; TGI (PANC-1): 5210 nM; GI50 (LoVo [5]): 325 nM; TGI (LoVo [5]): 329 nM; CC50 (LoVo [5]): 3370 nM; TGI (SK-MEL-28): 1070 nM; GI50 [3]: 298 nM; GI50 [4]: 845 nM; GI50 ([4]; read-out: GI50): 1050 nM
5 | C/C=C1\NC(=O)[C@H](Cc2ccccc2)NC(=O)[C@@H](C(C)C)NC(=O)[C@@H]([C@@H](C)CC)NC(=O)[C@H](NC(=O)[C@H](NC(=O)[C@H](CCCN)NC(=O)[C@H]2CCCN2C(=O)[C@H](NC(=O)[C@@H](NC(=O)[C@@H](NC(=O)[C@H](NC(=O)CCCC(C)C)[C@@H](C)O)[C@@H](C)O)C(C)C)C(C)C)[C@@H](C)CC)[C@@H](C)OC(=O)[C@H](C(C)C)NC1=O | 2370 | 367 | 727 | 896 | 1040 | 977 | 1470 | 9290 | 575 | 1020 | 2810 | 1030 | 1950 | 2580 | 1140 | 1220 | 1100 | 1000 | 257 | 582 | TGI [2]: 1520 nM; TGI (DU-145): 1150 nM; GI50 (HT-29): 1060 nM; TGI (HT-29): 886 nM; GI50 (PANC-1): 3910 nM; TGI (PANC-1): 5260 nM; TGI (A549): 1260 nM; GI50 (A549; read-out: GI50): 1550 nM; GI50 (LoVo [5]): 325 nM; TGI (LoVo [5]): 327 nM; CC50 (LoVo [5]): 331 nM; TGI (SK-MEL-28): 1160 nM; GI50 [3]: 231 nM; GI50 [4]: 909 nM; GI50 ([4]; read-out: GI50): 1170 nM
6 | C/C=C1\NC(=O)[C@H](Cc2ccccc2)NC(=O)[C@@H](C(C)C)NC(=O)[C@@H]([C@H](C)CC)NC(=O)[C@H](NC(=O)[C@H](NC(=O)[C@H](CCCN)NC(=O)[C@H]2Cc3ccccc3CN2C(=O)[C@H](NC(=O)[C@@H](NC(=O)[C@@H](NC(=O)[C@H](NC(=O)CC[C@@H](C)CC)C(C)C)[C@@H](C)O)C(C)C)C(C)C)[C@H](C)CC)[C@H](C)OC(=O)[C@H](C(C)C)NC1=O | 2100 | 2620 | 2540 | 685 | – | 947 | 2390 | 1370 | 426 | 1050 | 1950 | 6500 | – | – | 1510 | 3630 | 1560 | 1060 | 527 | 464 | TGI (DU-145): 2280 nM; TGI (A549): 1540 nM; GI50 (A549; read-out: GI50): 1430 nM; GI50 (LoVo [5]): 2290 nM; TGI (LoVo [5]): 2490 nM; CC50 (LoVo [5]): 1740 nM; TGI (SK-MEL-28): 3110 nM; GI50 [3]: 779 nM; GI50 [4]: 806 nM; GI50 ([4]; read-out: GI50): 1520 nM
7 | C/C=C1\NC(=O)[C@H](Cc2ccccc2)NC(=O)[C@@H](C(C)C)NC(=O)[C@@H]([C@H](C)CC)NC(=O)[C@H](NC(=O)[C@H](NC(=O)[C@H](CCCN)NC(=O)[C@H]2CCCN2C(=O)[C@H](NC(=O)[C@@H](NC(=O)[C@@H](NC(=O)[C@@H](NC(=O)CCCC(C)C)C(C)C)[C@@H](C)O)C(C)C)C(C)C)[C@H](C)CC)[C@H](C)OC(=O)[C@H](C(C)C)NC1=O | 153 | 1300 | 3250 | 2090 | 1040 | 969 | 549 | 842 | 501 | 1020 | 1590 | 1040 | 853 | 911 | 967 | 1000 | 1060 | 2890 | 527 | 668 | TGI [2]: 1510 nM; GI50 (DU-145): 771 nM; GI50 (HT-29): 635 nM; TGI (HT-29): 728 nM; GI50 (PANC-1): 1510 nM; TGI (PANC-1): 1560 nM; TGI (A549): 1180 nM; GI50 (A549; read-out: GI50): 1330 nM; GI50 (LoVo [5]): 1760 nM; TGI (LoVo [5]): 2250 nM; CC50 (LoVo [5]): 2880 nM; TGI (SK-MEL-28): 1030 nM; GI50 [3]: 529 nM
